Assay results taken from ChEMBL document CHEMBL5321217, “Identification of pyrrolo[3',4':3,4]cyclohepta[1,2-d][1,2]oxazoles as promising new candidates for the treatment of lymphomas” (Eur J Med Chem, 2023).
pIC50: −log10 of the molar value. Active and inactive are the calls of the source. The rule behind the calls is not given here.

Columns and labels:
[1] = test system: NCI-H460; assay: Antiproliferative activity against human NCI-H460 cells assessed as growth inhibition incubated for 72 hrs by MTT assay; assay type: functional
[2] = test system: HOP-62; assay: Antiproliferative activity against human HOP-62 cells assessed as growth inhibition incubated for 72 hrs by MTT assay; assay type: functional
[3] = test system: CCRF-CEM; assay: Antiproliferative activity against human CCRF-CEM cells assessed as growth inhibition incubated for 72 hrs by MTT assay; assay type: functional
[4] = test system: K562; assay: Antiproliferative activity against human K562 cells assessed as growth inhibition incubated for 72 hrs by MTT assay; assay type: functional
[5] = test system: MOLT-4; assay: Antiproliferative activity against human MOLT-4 cells assessed as growth inhibition incubated for 72 hrs by MTT assay; assay type: functional
[6] = test system: RPMI-8226; assay: Antiproliferative activity against human RPMI-8226 cells assessed as growth inhibition incubated for 72 hrs by MTT assay; assay type: functional
[7] = test system: SR; assay: Antiproliferative activity against human SR cells assessed as growth inhibition incubated for 72 hrs by MTT assay; assay type: functional
[8] = test system: A549; assay: Antiproliferative activity against human A549 cells assessed as growth inhibition incubated for 72 hrs by MTT assay; assay type: functional
[9] = test system: EKVX; assay: Antiproliferative activity against human EKVX cells assessed as growth inhibition incubated for 72 hrs by MTT assay; assay type: functional
[10] = test system: COLO 205; assay: Antiproliferative activity against human COLO 205 cells assessed as growth inhibition incubated for 72 hrs by MTT assay; assay type: functional
[11] = test system: HCC 2998; assay: Antiproliferative activity against human HCC 2998 cells assessed as growth inhibition incubated for 72 hrs by MTT assay; assay type: functional
[12] = test system: HCT-116; assay: Antiproliferative activity against human HCT-116 cells assessed as growth inhibition incubated for 72 hrs by MTT assay; assay type: functional
[13] = test system: HT-29; assay: Antiproliferative activity against human HT-29 cells assessed as growth inhibition incubated for 72 hrs by MTT assay; assay type: functional
[14] = test system: SW-620; assay: Antiproliferative activity against human SW-620 cells assessed as growth inhibition incubated for 72 hrs by MTT assay; assay type: functional
[15] = test system: SF-268; assay: Antiproliferative activity against human SF-268 cells assessed as growth inhibition incubated for 72 hrs by MTT assay; assay type: functional
[16] = test system: SF-539; assay: Antiproliferative activity against human SF-539 cells assessed as growth inhibition incubated for 72 hrs by MTT assay; assay type: functional
[17] = test system: SNB-75; assay: Antiproliferative activity against human SNB-75 cells assessed as growth inhibition incubated for 72 hrs by MTT assay; assay type: functional
[18] = test system: LOX IMVI; assay: Antiproliferative activity against human LOX IMVI cells assessed as growth inhibition incubated for 72 hrs by MTT assay; assay type: functional
[19] = test system: UACC-62; assay: Antiproliferative activity against human UACC-62 cells assessed as growth inhibition incubated for 72 hrs by assay; assay type: functional
[20] = test system: OVCAR-5; assay: Antiproliferative activity against human OVCAR-5 cells assessed as growth inhibition incubated for 72 hrs by MTT assay; assay type: functional
[21] = test system: NCI/ADR-RES; assay: Antiproliferative activity against human NCI-ADR-RES cells assessed as growth inhibition incubated for 72 hrs by MTT assay; assay type: functional
[22] = test system: A498; assay: Antiproliferative activity against human A498 cells assessed as growth inhibition incubated for 72 hrs by MTT assay; assay type: functional
[23] = test system: ACHN; assay: Antiproliferative activity against human ACHN cells assessed as growth inhibition incubated for 72 hrs by MTT assay; assay type: functional
[24] = test system: CAKI-1; assay: Antiproliferative activity against human CAKI-1 cells assessed as growth inhibition incubated for 72 hrs by MTT assay; assay type: functional
[25] = test system: RXF 393; assay: Antiproliferative activity against human RXF 393 cells assessed as growth inhibition incubated for 72 hrs by MTT assay; assay type: functional
[26] = test system: SN12C; assay: Antiproliferative activity against human SN12C cells assessed as growth inhibition incubated for 72 hrs by MTT assay; assay type: functional
[27] = test system: UO-31; assay: Antiproliferative activity against human UO-31 cells assessed as growth inhibition incubated for 72 hrs by MTT assay; assay type: functional
[28] = test system: BT-549; assay: Antiproliferative activity against human BT-549 cells assessed as growth inhibition incubated for 72 hrs by MTT assay; assay type: functional
[29] = test system: T47D; assay: Antiproliferative activity against human T47D cells assessed as growth inhibition incubated for 72 hrs by MTT assay; assay type: functional
[30] = Antiproliferative activity against human HBL1 cells assessed as cell growth inhibition measured after 72 hrs by MTT assay; assay type: functional, cell-based; conditions: HBL1, 72 h
Method in brief: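 Lymphoma cells in RPMI-1640 with 20% FBS, seeded at 5,000–10,000 cells/well depending on doubling time. Exposed for 72 h at 37 °C, 5% CO2 to a 1:2 serial dilution from 0 to 10 μM (DMSO ≤0.1%). MTT from a 5 mg/mL stock was added for 4 h, cells were lysed with 25% SDS, and A570 was read against medium-only blanks. IC50 from triplicate assays.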

[31] = Cytotoxicity against resting human PBL cells assessed as inhibition of cell growth measured after 72 hrs by MTT assay; assay type: toxicity, cell-based; conditions: resting human peripheral blood lymphocytes (PBL)
[32] = test system: VL51; assay: Induction of cell cycle arrest in human VL51 cells assessed as reduction in accumulation of cells at S phase at 1 uM incubated for 24 hrs by PI staining based flow cytometry analysis; assay type: functional
Method in brief: (§1)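 Seeding in 6-well plates, 2 mL medium: A549 5×10^4, CCRF-CEM 2.5×10^5, VL51 2.0×10^5. 24 h treatment, A549 detached with trypsin-EDTA. Cells fixed in 70% ice-cold ethanol, PI-labelled, analysed by flow cytometry. Mean of two independent experiments.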

[33] = test system: VL51; assay: Induction of apoptosis in human VL51 cells assessed as increase in apoptotic cells incubated for 48 hrs by annexin V-FITC and PI staining based flow cytometry analysis; assay type: functional, cell-based; conditions: dose 1-5 µM
Method in brief: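 Cells exposed to several concentrations for 48 h, then stained with annexin V-FITC and PI and read by flow cytometry (FL1/FL3). Apoptotic cells = annexin V-positive plus annexin V/PI double-positive. Mean of three independent experiments.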

[34] = test system: VL51; assay: Induction of cell cycle arrest in human VL51 cells assessed as accumulation of cells at G2/M phase at 1 uM incubated for 24 hrs by PI staining based flow cytometry analysis; assay type: functional; method in brief: as §1
[35] = Antiproliferative activity against human MINO cells assessed as reduction in cell proliferation at 1 uM measured after 72 hrs by MTT assay relative to control; assay type: functional; parameters: scale not given: the % may be the effect or the level left
Method in brief: (§2)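 Single-dose screen at 1 μM for 72 h at 37 °C, 5% CO2 (DMSO ≤0.1%). Cells in RPMI-1640 with 20% FBS, seeded at 5,000–10,000 cells/well. MTT added for 4 h, SDS lysis, A570 read with medium-only blanks. Percent proliferation relative to untreated cells, run in triplicate.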

[36] = test system: SU-DHL10; assay: Antiproliferative activity against human SU-DHL-10 cells assessed as reduction in cell proliferation at 1 uM measured after 72 hrs by MTT assay relative to control; assay type: functional; parameters: scale not given: the % may be the effect or the level left
Method in brief: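 Single-dose 1 μM screen in lymphoma cells (RPMI-1640, 20% FBS; 5,000–10,000 cells/well), 72 h at 37 °C, 5% CO2, DMSO ≤0.1%. MTT for 4 h, SDS lysis, absorbance at 570 nm. Proliferation expressed as percent of untreated control.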

[37] = Antiproliferative activity against human HBL1 cells assessed as reduction in cell proliferation at 1 uM measured after 72 hrs by MTT assay relative to control; assay type: functional; parameters: scale not given: the % may be the effect or the level left; method in brief: as §2

Row | SMILES | GI50 [1] [nM] | GI50 [2] [nM] | GI50 [3] [nM] | GI50 [4] [nM] | GI50 [5] [nM] | GI50 [6] [nM] | GI50 [7] [nM] | GI50 [8] [nM] | GI50 [9] [nM] | GI50 [10] [nM] | GI50 [11] [nM] | GI50 [12] [nM] | GI50 [13] [nM] | GI50 [14] [nM] | GI50 [15] [nM] | GI50 [16] [nM] | GI50 [17] [nM] | GI50 [18] [nM] | GI50 [19] [nM] | GI50 [20] [nM] | further results
1 | COc1ccc(Cn2cc3c(c2-c2cc(OC)c(OC)c(OC)c2)CCCc2cnoc2-3)cc1N | 400 | 690 | 440 | 390 | 650 | 610 | 360 | 950 | 2670 | 380 | 1660 | 400 | 420 | 430 | 1450 | 400 | 380 | 700 | 430 | 1440 | GI50 [21]: 600 nM; GI50 [22]: 360 nM; GI50 [23]: 690 nM; GI50 [24]: 580 nM; GI50 [25]: 450 nM; GI50 [26]: 840 nM; GI50 [27]: 690 nM; GI50 [28]: 250 nM; GI50 [29]: 390 nM; pIC50 [30]: 6.30; IC50 at 72 h [31]: > 10000 nM; Activity [32]: Active; Activity [33]: Dose-Dependent Effect; Activity [34]: Active; Activity [35]: >50%; Activity [36]: >50%; Activity [37]: >50%
2 | COc1ccc(Cn2cc3c(c2-c2cc(OC)c(OC)c(OC)c2)CCCc2cnoc2-3)cc1 | 500 | 2220 | 410 | 420 | 800 | 1560 | 360 | 2340 | 3000 | 1450 | 1610 | 390 | 1130 | 470 | 4720 | 700 | 870 | 990 | 910 | 3720 | GI50 [21]: 540 nM; GI50 [22]: 690 nM; GI50 [23]: 900 nM; GI50 [24]: 490 nM; GI50 [25]: 660 nM; GI50 [26]: 4600 nM; GI50 [27]: 920 nM; GI50 [28]: 480 nM; GI50 [29]: 1850 nM; pIC50 [30]: 6.00; IC50 at 72 h [31]: > 10000 nM; Activity [32]: Active; Activity [33]: Dose-Dependent Effect; Activity [34]: Active; Activity [35]: >50%; Activity [36]: >50%; Activity [37]: >50%
